Data set [1] in a line: Chemical stability in RPMI-1640 culture medium at 2 uM up to 6 days by HPLC analysis. The format is physicochemical. The conditions noted are these: 144 h.
Data set [2] can be described thus: Chemical stability assessed as enzymatic hydrolysis half life in RPMI-1640 culture medium containing heat non-inactivated fetal bovine serum by HPLC analysis. It counts as physicochemical. The settings on record: cattle. The procedure, abridged:
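Enzymatic hydrolysis by phosphoesterases was followed in RPMI-1640 containing heat non-inactivated FBS (RPMI/FBS 9:1, v/v).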

Data set [3] has as its system Human immunodeficiency virus 1. The data set is described as follows: Antiviral activity against efavirenz-resistant HIV1 infected in human MT4 cells assessed as protection from virus-induced cytopathogenicity after 4 days by MTT assay. It counts as functional, organism-based. The settings on record: Human immunodeficiency virus 1, MT4, 96 h. An outline of the steps:
(§1)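 MT-4 cells, acutely infected at m.o.i. 0.01, were used to read inhibition of HIV-1-induced cytopathogenicity. Compounds were made as 100 mM DMSO stocks and diluted in culture medium. Viability was read by MTT. EC50 is the concentration giving 50% protection, as the mean (+SD) of three independent determinations.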
(Damage to the host cells serves as the signal in cytopathic effect assays.)

Data set [4] concerns Human immunodeficiency virus 1. Briefly: Antiviral activity against MDR1-resistant HIV1 infected in human MT4 cells assessed as protection from virus-induced cytopathogenicity after 4 days by MTT assay. The settings on record: Human immunodeficiency virus 1, MT4, 96 h. It counts as functional, organism-based. An outline of the steps: as §1
In data set [5] the test system is Human immunodeficiency virus 1. The data set is described as follows: Antiviral activity against non-nucleoside reverse transcriptase inhibitor-resistant HIV1 bearing reverse transcriptase N119 (Y181C) mutation infected in human MT4 cells assessed as protection from virus-induced cytopathogenicity after 4 days by MTT assay. The conditions noted are these: Human immunodeficiency virus 1, MT4, 96 h. It counts as functional, organism-based. The procedure, abridged: as §1

The subject of data set [6] is Human immunodeficiency virus 1. Briefly: Antiviral activity against azidothymidine-resistant HIV1 infected in human MT4 cells assessed as protection from virus-induced cytopathogenicity after 4 days by MTT assay. The format is functional, organism-based. The settings on record: Human immunodeficiency virus 1, MT4, 96 h. The procedure, abridged: as §1
Data set [7] has as its system Human immunodeficiency virus 1. The data set is described as follows: Antiviral activity against HIV1 3B infected in human MT4 cells assessed as protection from virus-induced cytopathogenicity after 4 days by MTT assay. The settings on record: Human immunodeficiency virus 1, 3B, MT4, 96 h. It counts as functional, organism-based. The procedure, abridged: as §1
Data set [8] deals with Human immunodeficiency virus 1. The data set is described as follows: Antiviral activity against non-nucleoside reverse transcriptase inhibitor-resistant HIV1 bearing reverse transcriptase A17 (K103N, Y181C) mutation infected in human MT4 cells assessed as protection from virus-induced cytopathogenicity after 4 days by MTT assay. The format is functional, organism-based. The conditions noted are these: Human immunodeficiency virus 1, MT4, 96 h. The procedure, abridged:
as §1

A short description of data set [9]: Chemical stability assessed as chemical hydrolysis half life in RPMI-1640 culture medium by HPLC analysis. The format is physicochemical. The procedure, abridged:
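Chemical hydrolysis of the compounds was followed in RPMI-1640 medium alone.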

Data set [10] is described as follows: Cytotoxicity against human MT4 cells after 96 hrs by MTT assay. The format is cell-based. The procedure, abridged: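 Exponentially growing mock-infected MT-4 cells were seeded at 1 × 10⁵ cells/ml in RPMI-1640 with 10% FCS, penicillin G and streptomycin. They were incubated with serial compound dilutions at 37 °C in humidified 5% CO₂, and viability was read by MTT after 96 h. CC50 is the concentration reducing viability by 50%, as the mean of three independent determinations.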

Data set [11] is described as follows: Selectivity index, ratio of CC50 for human MT4 cells to EC50 for HIV1 3B. The conditions noted are these: read-out: Ratio CC50/EC50. It counts as toxicity, cell-based.

Molecules are shown by their SMILES.

For the compound `Cc1ccc(OP(=O)(O)OC[C@H]2O[C@@H](n3cc(C)c(=O)[nH]c3=O)C[C@@H]2N=[N+]=[N-])cn1`, in data set [1], the Stability entry is reported as “Stable”. Moreover, the half-life in data set [2] came out at 28.9 h.

With `O=c1ccn([C@H]2CC[C@@H](COP(=O)(O)Oc3ccccc3)O2)c(=O)[nH]1`, in data set [1], the Stability result is reported as “Stable”. Also, in data set [2], the half-life was 25.1 h.

Take `Cc1cn([C@H]2C[C@H](N=[N+]=[N-])[C@@H](COP(=O)(O)Oc3cncc(Cl)c3)O2)c(=O)[nH]c1=O`: in data set [1], the Stability entry is “Stable”. For the same compound, in data set [2], the half-life was 7.27 h.

Consider `Cc1cn([C@H]2C[C@H](N=[N+]=[N-])[C@@H](COP(=O)(Oc3ccccc3)Oc3ccncc3)O2)c(=O)[nH]c1=O` (stereo partly specified), for which the EC50 worked out at 10 nM in data set [3]; 100 nM in data set [4]; 10 nM in [5]; 400 nM in data set [6]; 10 nM in [7]; 8 nM in data set [8]. Besides, the half-life in [9] was 12.8 h. For the same compound, the CC50 at 96 h in data set [10] is greater than 100000 nM. Also, the selectivity ratio in [11] was greater than 10000.

For `Cc1cn([C@H]2C[C@H](N=[N+]=[N-])[C@@H](COP(=O)(O)Oc3ccncc3)O2)c(=O)[nH]c1=O`, in [1], the Stability result is “Stable”. In data set [2], the half-life worked out at 8.07 h.

Regarding `Cc1cn([C@H]2C[C@H](N=[N+]=[N-])[C@@H](COP(=O)(O)Oc3ccc(C#N)cc3)O2)c(=O)[nH]c1=O`, the Stability result in data set [1] is listed as “Stable”. In addition, the half-life in data set [2] was 7.08 h.

Regarding `Cc1cn([C@H]2C[C@H](N=[N+]=[N-])[C@@H](COP(=O)(O)Oc3cccnc3)O2)c(=O)[nH]c1=O`, the Stability entry in [1] is given as “Stable”. In addition, the half-life in [2] was determined as 3.88 h.

In the case of `Cc1cn([C@H]2C[C@H](N=[N+]=[N-])[C@@H](COP(=O)(O)Oc3ccc(Br)cc3)O2)c(=O)[nH]c1=O`, the Stability entry in data set [1] is given as “Stable”. Further, the half-life in data set [2] was found to be 7.97 h.

Regarding `Cc1cn([C@H]2C[C@H](N=[N+]=[N-])[C@@H](COP(=O)(O)Oc3ccc(Cl)cc3Cl)O2)c(=O)[nH]c1=O`, in data set [1], the Stability entry was “Stable”. Also, the half-life in data set [2] was 3.03 h.

Consider `Cc1cn([C@H]2C[C@H](N=[N+]=[N-])[C@@H](COP(=O)(O)Oc3ccccc3)O2)c(=O)[nH]c1=O`, for which, in data set [1], the Stability entry is on record as “Stable”. Besides, in data set [2], the half-life is 9.47 h.

For the compound `O=c1ccn([C@H]2CC[C@@H](COP(=O)(O)Oc3cccnc3)O2)c(=O)[nH]1`, the Stability entry in [1] was “Stable”. The half-life in data set [2] was 50.2 h.

Consider `O=c1ccn([C@H]2CC[C@@H](COP(=O)(O)Oc3ccncc3)O2)c(=O)[nH]1`, for which the Stability result in data set [1] is “Stable”. In addition, in [2], the half-life was 23.6 h.

As for `Nc1ncnc2c1ncn2[C@H]1CC[C@@H](COP(=O)(O)Oc2cccnc2)O1`, the Stability entry in data set [1] is given as “Stable”. Further, the half-life in data set [2] worked out at 64.2 h.

As to `Cc1cn([C@H]2C[C@H](N=[N+]=[N-])[C@@H](COP(=O)(O)Oc3cccnc3Cl)O2)c(=O)[nH]c1=O`, in [1], the Stability result is reported as “Stable”. Moreover, the half-life in data set [2] came to 16.3 h.

Regarding `Nc1ncnc2c1ncn2[C@H]1CC[C@@H](COP(=O)(O)Oc2ccccc2)O1`, in [1], the Stability entry is reported as “Stable”. In addition, in data set [2], the half-life amounted to 36.1 h.

`Cc1ncccc1OP(=O)(O)OC[C@H]1O[C@@H](n2cc(C)c(=O)[nH]c2=O)C[C@@H]1N=[N+]=[N-]`: in data set [1], the Stability entry is “Stable”. Further, the half-life in data set [2] is 15.8 h.

Consider `Cc1cn([C@H]2C[C@H](N=[N+]=[N-])[C@@H](COP(=O)(O)Oc3ccc(Cl)cc3)O2)c(=O)[nH]c1=O`, for which the Stability result in data set [1] was “Stable”. Moreover, in [2], the half-life stood at 5.5 h.

As a reminder, the half-life is the time needed for the level to fall by half in the phase considered. The term EC50 denotes the concentration at which the effect is half-maximal. For orientation: CC50 means the concentration that lowers cell viability or growth by half. Read a low CC50 as greater toxicity to the cells.

The values are drawn from ChEMBL document CHEMBL1151848, “Aryl nucleoside H-phosphonates. Part 16: synthesis and anti-HIV-1 activity of di-aryl nucleoside phosphotriesters” (Bioorg Med Chem, 2009).
